The values that follow come from ChEMBL document CHEMBL5260803, “Discovery of Novel, Orally Bioavailable β-Amino Acid Azaindole Inhibitors of Influenza PB2” (ACS Med Chem Lett, 2017).

Active and inactive are the calls of the source. The rule behind the calls is not given here.

Series [1] relates to Influenza A virus. Description: Antiviral activity against Influenza A virus A/PR/8/34 infected in MDCK cells assessed as reduction in viral RNA level incubated for 20 hrs by bDNA hybridization method. It is filed as functional. Conditions: A/PR/8/34, MDCK. An outline of the steps:
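Branched-DNA read-out of viral RNA in infected cells. EC90 is the compound concentration at which viral RNA equals 10% of that in control wells.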

The target in series [2] is Polymerase basic protein 2 (Influenza A virus (strain A/Puerto Rico/8/1934 H1N1), UniProt P03428). Description: Binding affinity to full length Influenza A virus PB2 cap-binding domain assessed as dissociation constant incubated for 60 mins by fluorescence polarization assay. In outline:
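Fluorescence polarization competition binding assay against the cap-binding domain of the PB2 subunit, giving Kd.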

Series [3] concerns Influenza A virus. Put plainly: Antiviral activity against Influenza A virus A/PR/8/34 infected in BALB/C mouse model assessed as increase in survival at 10 mg/kg, po administered twice daily for 10 days from 48 hrs post-infection and measured for 21 days. It is filed as functional, organism-based. Conditions: time 21.0 day. In outline:
(§1)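 Male BALB/c mice, 8 per group, inoculated intranasally with mouse-adapted A/PR/8/34 at 5e3 TCID50/mouse. Oral dosing twice daily for 10 days, starting 48 h after infection, at 10, 30 or 60 mg/kg. Survival and body weight were tracked against untreated controls.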

For series [4], the system named is Influenza A virus. Description: Antiviral activity against oseltamivir sensitive Influenza A virus A/Georgia/17/2006 (H1N1) infected in MDCK cells incubated for 72 hrs by cell protection assay. The class given is functional, organism-based. An outline of the steps:
(§2)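 MDCK cells incubated with test compound and influenza A virus for 72 h. EC50 is the concentration giving 50% cell protection, reported as the mean of N=3. Oseltamivir resistant or sensitive status was assigned by externally validated phenotypic or genetic analysis.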

Series [5] relates to Influenza A virus. Put plainly: Antiviral activity against oseltamivir sensitive Influenza A virus A/Henan/Jinshui/147/2007 (H3N2) infected in MDCK cells incubated for 72 hrs by cell protection assay. It is filed as functional, organism-based. In outline:
as §2

A short description of series [6]: Cmax in mouse at 30 mg/kg, po. It is filed as ADME, organism-based. Details: dose 30 mg/kg, route po. To be noted: in vivo.
Series [7] is described as follows: Clearance in rat at 1 mg/kg, iv. Conditions: in vivo. The class given is ADME, organism-based.
Series [8] in a line: AUC in mouse at 30 mg/kg, po. It is filed as ADME, organism-based. Also on record: dose 30 mg/kg, route po. To be noted: in vivo.
The test system of series [9] is Influenza A virus. Put plainly: Antiviral activity against oseltamivir sensitive Influenza A virus A/[…]/8/34 (H1N1) infected in MDCK cells incubated for 72 hrs by cell protection assay. The class given is functional, organism-based. An outline of the steps:
as §2

The subject of series [10] is Influenza A virus. Put plainly: Antiviral activity against oseltamivir sensitive Influenza A virus A/Vietnam/1203/2004 (H5N1) infected in MDCK cells incubated for 72 hrs by cell protection assay. It is filed as functional, organism-based.
The subject of series [11] is Influenza A virus. Description: Antiviral activity against Influenza A virus A/PR/8/34 infected in BALB/C mouse model assessed as increase in survival at 10 to 60 mg/kg, po administered twice daily for 10 days from 48 hrs post-infection and measured for 21 days. The class given is functional, organism-based. Conditions: dose 10-60 mg/kg, time 21.0 day. In outline: as §1

Series [12] deals with Influenza A virus. Put plainly: Antiviral activity against oseltamivir sensitive Influenza A virus A/California/07/2009 (H1N1) infected in MDCK cells incubated for 72 hrs by cell protection assay. It is filed as functional, organism-based. An outline of the steps:
as §2

Series [13] can be described thus: AUC in rat at 3 mg/kg, po. It is filed as ADME, organism-based. Details: dose 3 mg/kg, route po. To be noted: in vivo.
Series [14] is described as follows: Half-life in rat at 1 mg/kg, iv. It is filed as ADME, organism-based. To be noted: in vivo.
Series [15] is described as follows: Toxicity in BALB/C mouse model of influenza infected with Influenza A virus A/PR/8/34 assessed as body weight loss administered orally twice daily for 10 days from 48 hrs post-infection and measured for 21 days. Conditions: in vivo, po, 504 h, dose 10-60 mg/kg, time 21 day. In outline:
as §1

The nature of series [16]: Stability in rat S9 fraction assessed as compound remaining at 1 uM. The class given is ADME, subcellular. To be noted: read-out: Stability.
Series [17] can be described thus: Stability in human S9 fraction assessed as compound remaining at 1 uM. To be noted: read-out: Stability. The class given is ADME, subcellular.

Polymerase basic protein 2, sequence (P03428 whole entry, the tested form may be a part): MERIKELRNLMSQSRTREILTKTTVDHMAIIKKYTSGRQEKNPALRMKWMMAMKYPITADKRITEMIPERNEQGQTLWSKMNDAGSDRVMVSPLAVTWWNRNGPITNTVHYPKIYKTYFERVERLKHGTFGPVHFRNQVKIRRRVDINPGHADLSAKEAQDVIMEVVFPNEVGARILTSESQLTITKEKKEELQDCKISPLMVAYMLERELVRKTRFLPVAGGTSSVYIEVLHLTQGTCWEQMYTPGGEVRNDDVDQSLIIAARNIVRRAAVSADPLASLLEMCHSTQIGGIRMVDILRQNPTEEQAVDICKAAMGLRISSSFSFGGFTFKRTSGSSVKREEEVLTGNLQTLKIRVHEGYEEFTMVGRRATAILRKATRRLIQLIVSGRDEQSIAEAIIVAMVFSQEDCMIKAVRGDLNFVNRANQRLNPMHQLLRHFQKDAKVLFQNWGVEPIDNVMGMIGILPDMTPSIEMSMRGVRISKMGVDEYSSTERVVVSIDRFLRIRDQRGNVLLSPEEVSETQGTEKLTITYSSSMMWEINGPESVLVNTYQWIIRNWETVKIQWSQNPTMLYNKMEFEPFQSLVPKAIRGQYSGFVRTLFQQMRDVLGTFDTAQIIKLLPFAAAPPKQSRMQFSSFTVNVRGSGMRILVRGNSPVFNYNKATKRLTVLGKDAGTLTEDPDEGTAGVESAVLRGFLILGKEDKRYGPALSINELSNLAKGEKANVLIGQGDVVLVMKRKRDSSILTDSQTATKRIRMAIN

Turning to `CCC(CC)C(CC(=O)O)Nc1nc(-c2c[nH]c3ncc(F)cc23)ncc1F` (racemic), in the series with Influenza A virus [1], the concentration for an effect of 90% (EC90) worked out at 340 nM.

Regarding `CC(C)(C)[C@H](CC(=O)O)Nc1nc(-c2c[nH]c3ncc(F)cc23)ncc1F`, the concentration for an effect of 90% (EC90) in the series with Influenza A virus [1] is more than 6650 nM. Also, the Kd in series [2] came out at 150 nM.

Regarding `CC(C)(C)[C@H](CC(=O)O)Nc1nc(-c2c[nH]c3ncc(Cl)cc23)ncc1F`, the 90% effect concentration (EC90) in the series on Influenza A virus [1] is more than 3300 nM. In addition, the dissociation constant (Kd) in series [2] turned out to be 200 nM.

Take `CC(C)(C(CC(=O)O)Nc1nc(-c2c[nH]c3ncc(F)cc23)ncc1F)C(F)(F)F` (racemic): the EC90 with Influenza A virus [1] turned out to be 520 nM.

With `CCOC(=O)C1=C[C@@H](OC(CC)CC)[C@H](NC(C)=O)[C@@H](N)C1`, the result with Influenza A virus [3] was inactive.

`CC1([C@@H](CC(=O)O)Nc2nc(-c3c[nH]c4ncc(F)cc34)ncc2F)CCCC1`: the 90% effect concentration (EC90) in the series with Influenza A virus [1] was 20 nM. The Kd in series [2] is less than 3 nM.

Regarding `O=C(O)C[C@@H](Nc1nc(-c2c[nH]c3ncc(F)cc23)ncc1F)C1CCC1`, the concentration for an effect of 90% (EC90) in the series on Influenza A virus [1] worked out at 780 nM.

Take `CC1([C@@H](CC(=O)O)Nc2nc(-c3c[nH]c4ncc(F)cc34)ncc2F)CC1`: in the series with Influenza A virus [1], the 90% effect concentration (EC90) was found to be 670 nM.

With `CC1(C(CC(=O)O)Nc2nc(-c3c[nH]c4ncc(F)cc34)ncc2F)CCCCC1` (racemic), in the series with Influenza A virus [1], the 90% effect concentration (EC90) turned out to be 120 nM. Further, the Kd in series [2] is less than 3 nM.

Turning to `CC(C)(C)[C@@H](CC(=O)O)Nc1nc(-c2c[nH]c3ncc(F)cc23)ncc1F`, the EC50 was found to be 9 nM in the series with Influenza A virus [4]; 19 nM in the series on Influenza A virus [5]; 14 nM in the series with Influenza A virus [9]; 4 nM with Influenza A virus [10]; 4 nM in the series on Influenza A virus [12]. Also, the maximum concentration (Cmax) in series [6] was 11800 ng/mL. Further, the clearance in [7] amounted to 8 mL/min/kg. Further, the area under the curve (AUC) in series [8] is 7200 ng·h/mL; in series [13], 3300 ng·h/mL. The EC90 in the series on Influenza A virus [1] is 30 nM. Also, the result in the series with Influenza A virus [11] was Active. This compound had a half-life in series [14] of 9.9 h. For the same compound, the dissociation constant Kd in [2] was found to be 3 nM. In series [15], the Activity entry is given as “Non-Toxic”.

Consider `C[C@](CC(=O)O)(Nc1nc(-c2c[nH]c3ncc(F)cc23)ncc1F)C1CCC1`, for which the remaining at 1 µM in [16] stood at 100%; in series [17] it was 94%. In series [6], this compound registered a Cmax of 7400 ng/mL. The same compound came in with an AUC in [8] of 6700 ng·h/mL. In addition, the concentration for an effect of 90% (EC90) with Influenza A virus [1] worked out at 10 nM. The result with Influenza A virus [11] was Active. For the same compound, in series [2], the Kd was less than 3 nM.

For `CC(C)(C)[C@@H](CC(=O)O)Nc1nc(-c2c[nH]c3ncc(Cl)cc23)ncc1F`, the concentration for an effect of 90% (EC90) in the series on Influenza A virus [1] was found to be 23 nM. Further, the Kd in series [2] is less than 3 nM.

On to `CC(C)[C@@H](CC(=O)O)Nc1nc(-c2c[nH]c3ncc(F)cc23)ncc1F`, for which, in the series on Influenza A virus [1], the concentration for an effect of 90% (EC90) came out at 590 nM.

With `CCC(C)(C)[C@@H](CC(=O)O)Nc1nc(-c2c[nH]c3ncc(F)cc23)ncc1F`, the concentration for an effect of 90% (EC90) in the series on Influenza A virus [1] is 60 nM. Moreover, the Kd in series [2] was less than 3 nM.
